A short description of assay [1]: Inhibitory activity of compound against […] inosine-adenosine-guanosine nucleoside hydrolase (IAG-NH) from Trypanosoma brucei. The method in brief:
(§1)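 Values are inhibition constants (Ki) against the nucleoside hydrolases: nonspecific inosine-uridine NH from *Crithidia fasciculata* and purine-specific inosine-adenosine-guanosine NH from *Trypanosoma brucei brucei*.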

Assay [2] has as its target T1, Purine nucleoside phosphorylase (Homo sapiens) (UniProt P00491).
T1 sequence (whole entry): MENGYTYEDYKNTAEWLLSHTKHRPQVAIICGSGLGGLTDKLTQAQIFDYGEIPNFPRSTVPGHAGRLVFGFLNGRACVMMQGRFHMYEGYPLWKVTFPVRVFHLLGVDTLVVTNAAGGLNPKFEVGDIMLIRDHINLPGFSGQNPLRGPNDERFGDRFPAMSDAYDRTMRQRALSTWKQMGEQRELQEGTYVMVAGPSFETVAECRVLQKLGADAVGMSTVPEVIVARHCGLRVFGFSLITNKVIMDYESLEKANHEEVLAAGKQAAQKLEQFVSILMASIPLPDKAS

Assay [3] has as its target T2, Purine nucleoside phosphorylase (Homo sapiens, UniProt P00491).
T2 sequence (P00491 whole entry): T1 sequence (whole entry)
The assay can be described thus: Inhibitory activity of compound against human purine nucleoside phosphorylase (PNP).

In assay [4] the target is T3, Purine nucleoside phosphorylase (Bos taurus, UniProt P55859).
T3 sequence (P55859 whole entry): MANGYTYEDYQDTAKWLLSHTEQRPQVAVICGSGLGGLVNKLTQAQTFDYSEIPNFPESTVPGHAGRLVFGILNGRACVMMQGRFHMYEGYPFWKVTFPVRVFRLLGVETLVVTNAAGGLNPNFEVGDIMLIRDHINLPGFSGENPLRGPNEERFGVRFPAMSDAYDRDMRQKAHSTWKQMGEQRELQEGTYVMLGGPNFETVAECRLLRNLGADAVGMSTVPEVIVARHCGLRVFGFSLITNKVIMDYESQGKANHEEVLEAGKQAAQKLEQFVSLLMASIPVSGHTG
Description: Inhibitory activity of compound against bovine purine nucleoside phosphorylase (PNP).

The target of assay [5] is T4, Purine nucleoside phosphorylase (Bos taurus) (UniProt P55859).
T4 sequence (whole entry): T3 sequence (P55859 whole entry)

The nature of assay [6]: Inhibitory activity of compound against inosine-uridine nucleoside hydrolase (IU-NH) from crithidia fasciculata. In outline: as §1

Structures are written as SMILES.

The Ki is a dissociation constant, usually derived from enzyme kinetics or from competition with a known ligand. Consider `OC[C@H]1N[C@@H](c2n[nH]c3c(O)ncnc23)[C@H](O)[C@@H]1O`, for which the Ki in assay [1] amounted to 13900 nM; in assay [3], 0.104 nM; in assay [4] it was 0.042 nM; in assay [6] it was 1600 nM. The K6 came to 0.013 s⁻¹ in assay [2] and 0.021 s⁻¹ in assay [5].

On to `NC(=O)c1[nH]cc(C2N[C@H](CO)[C@H](O)[C@@H]2O)c1N` (stereo partly specified), for which the Ki in assay [1] stood at 23 nM; in assay [6], 3 nM.

On to `O=c1[nH]cnc2c([C@@H]3N[C@H](CO)[C@@H](O)[C@H]3O)c[nH]c12` [FORODESINE], for which the Ki in assay [1] amounted to 24 nM; in assay [4], 0.023 nM; in assay [6], 42 nM. Besides, the K6 in assay [2] was 0.0015 s⁻¹; in assay [5], 4e-05 s⁻¹.

With `NC(=O)c1[nH]nc(C2N[C@H](CO)[C@H](O)[C@@H]2O)c1N` (stereo partly specified), the Ki in assay [1] amounted to 3700 nM; in assay [3], 0.096 nM; in assay [4], 0.06 nM; in assay [6] it was 4800 nM. For the same molecule, the K6 in assay [5] stood at 0.019 s⁻¹.

Take `Nc1ncnc2c(C3N[C@H](CO)[C@H](O)[C@@H]3O)n[nH]c12` (stereo partly specified): the values for the Ki in assay [1] and in assay [6] were 14000 nM and 150 nM, respectively.

With `Nc1nc2c([C@@H]3N[C@H](CO)[C@@H](O)[C@H]3O)c[nH]c2c(=O)[nH]1`, the K6 in assay [2] was 0.0015 s⁻¹; in assay [5], 0.00019 s⁻¹. The Ki turned out to be 0.029 nM in assay [3] and 0.03 nM in assay [4].

On to `Nc1[nH]cnc2c(C3N[C@H](CO)[C@H](O)[C@@H]3O)cnc1-2` (stereo partly specified), for which the Ki came out at 0.9 nM in assay [1] and 7.2 nM in assay [6].

The values above are taken from ChEMBL document CHEMBL1145014, “8-Aza-immucillins as transition-state analogue inhibitors of purine nucleoside phosphorylase and nucleoside hydrolases” (J Med Chem, 2003).
